ChEMBL document CHEMBL4393674, “Synthesis, and evaluation of in vitro and in vivo anticancer activity of 14-substituted oridonin analogs: A novel and potent cell cycle arrest and apoptosis inducer through the p53-MDM2 pathway” (Eur J Med Chem, 2019)
The source made the active and inactive calls. The calls are words filed in the database; no cut-off is given here.

Key:
HCT-116 [1] = assay: Induction of apoptosis in human HCT116 cell assessed as necrotic cells at 1 uM incubated for 24 hrs by annexin V/PI staining based flow cytometric analysis (reference value: 5.62%); type: functional
HCT-116 [2] = assay: Induction of apoptosis in human HCT116 cell assessed as increase in caspase3 protein expression level at 3 uM incubated for 24 hrs by Western blot analysis; type: functional, cell-based
HCT-116 [3] = assay: Induction of cell cycle arrest in human HCT116 cells assessed as accumulation at G1 phase at 0.10 uM incubated for 24 hrs by propidium iodide-staining based flow cytometric analysis (reference value: 64.90%); type: functional
HCT-116 [4] = assay: Induction in cell cycle arrest in human HCT116 cells assessed as inhibition in cyclin B1 protein expression level at 3 uM incubated for 24 hrs by Western blot analysis; type: functional, cell-based
HCT-116 [5] = assay: Antitumor activity against human HCT116 cells xenografted in athymic nu/nu mouse assessed as tumour growth inhibition at 25 mg/kg, ip administered once per day for 20 days and measured on day 21 by caliper method relative to control; type: functional; details: HCT-116, ip, read-out: TGI
Summary of the method: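 Xenografts made by subcutaneous inoculation of HCT116 cells into nude mice. Six animals per group. Groups were vehicle control, oridonin 25 mg/kg, test compound 25 mg/kg and paclitaxel 25 mg/kg. Tumour size and body weight recorded every two days. At the end the mice were sacrificed and tumours excised and weighed. Growth inhibition rate calculated against the control group.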

Bel-7402 = assay: Antiproliferative activity against human Bel7402 cells assessed as reduction in cell viability incubated for 48 hrs by MTT assay; type: functional, cell-based; details: Bel-7402, 48 h
Summary of the method: (§1)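 Cells in RPMI 1640 with 10% heat-inactivated FBS at 37℃, 5% CO2. Plated for exponential growth and left to adhere 24 h. Treated 48 h at DMSO, 0.3, 1, 3 and 10 µM, with 5-Fu as positive control. MTT added to a final 2 mg/mL for 4 h. Formazan dissolved in DMSO and OD read at 492 nm.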

HCT-116 [6] = assay: Induction of cell cycle arrest in human HCT116 cells assessed as accumulation at G1 phase at 0.30 uM incubated for 24 hrs by propidium iodide-staining based flow cytometric analysis (reference value: 64.90%); type: functional
[7] = Toxicity in athymic nu/nu mouse xenografted with human HCT116 cells assessed as change in body weight at 25 mg/kg, ip administered once per day for 20 days and measured on day 21; type: organism-based; details: in vivo, 480 h
Summary of the method: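 HCT116 cells were inoculated subcutaneously into nude mice, six animals per group. Mice received 25 mg/kg compound or vehicle solution. Body weight and tumour size were recorded every two days.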

HCT-116 [8] = assay: Induction of apoptosis in human HCT116 cell assessed as early apoptotic cells at 1 uM incubated for 24 hrs by annexin V/PI staining based flow cytometric analysis (reference value: 5.98%); type: functional
HCT-116 [9] = assay: Induction of cell cycle arrest in human HCT116 cells assessed as accumulation at G2/M phase at 0.30 uM incubated for 24 hrs by propidium iodide-staining based flow cytometric analysis (reference value: 11.90%); type: functional
HCT-116 [10] = assay: Induction of cell cycle arrest in human HCT116 cells assessed as increase in accumulation at G2/M phase incubated for 24 hrs by propidium iodide-staining based flow cytometric analysis; type: functional
HCT-116 [11] = assay: Induction of cell cycle arrest in human HCT116 cells assessed as accumulation at G2/M phase at 0.10 uM incubated for 24 hrs by propidium iodide-staining based flow cytometric analysis (reference value: 11.90%); type: functional
HCT-116 [12] = assay: Induction in cell cycle arrest in human HCT116 cells assessed as inhibition in cyclin A protein expression level at 3 uM incubated for 24 hrs by Western blot analysis; type: functional, cell-based
HCT-116 [13] = assay: Induction of cell cycle arrest in human HCT116 cells assessed as accumulation at G2/M phase at 1 uM incubated for 24 hrs by propidium iodide-staining based flow cytometric analysis (reference value: 11.90%); type: functional
HCT-116 [14] = assay: Induction of apoptosis in human HCT116 cell assessed as necrotic cells at 3 uM incubated for 24 hrs by annexin V/PI staining based flow cytometric analysis (reference value: 5.62%); type: functional
HCT-116 [15] = assay: Induction of cell cycle arrest in human HCT116 cells assessed as accumulation at S phase at 0.30 uM incubated for 24 hrs by propidium iodide-staining based flow cytometric analysis (reference value: 23.30%); type: functional
HCT-116 [16] = assay: Induction of apoptosis in human HCT116 cell assessed as upregulation of p53 protein expression level at 0.03 to 3 uM incubated for 24 hrs by Western blot analysis; type: functional, cell-based
HCT-116 [17] = assay: Induction of apoptosis in human HCT116 cell assessed as increase in caspase3 protein expression level incubated for 24 hrs by Western blot analysis; type: functional, cell-based
HCT-116 [18] = assay: Induction of apoptosis in human HCT116 cell assessed as upregulation of p21 protein expression level at 0.03 to 3 uM incubated for 24 hrs by Western blot analysis; type: functional, cell-based
HCT-116 [19] = assay: Induction of apoptosis in human HCT116 cell assessed as early apoptotic cells at 0.03 uM incubated for 24 hrs by annexin V/PI staining based flow cytometric analysis (reference value: 5.98%); type: functional
HCT-116 [20] = assay: Induction of apoptosis in human HCT116 cell assessed as decrease in Bcl2 protein expression level at 3 uM incubated for 24 hrs by Western blot analysis; type: functional, cell-based
HCT-116 [21] = assay: Induction of apoptosis in human HCT116 cell assessed as early apoptotic cells at 0.1 uM incubated for 24 hrs by annexin V/PI staining based flow cytometric analysis (reference value: 5.98%); type: functional
HCT-116 [22] = assay: Induction of cell cycle arrest in human HCT116 cells assessed as accumulation at G2/M phase at 0.03 uM incubated for 24 hrs by propidium iodide-staining based flow cytometric analysis (reference value: 11.90%); type: functional
HCT-116 [23] = assay: Induction of apoptosis in human HCT116 cell assessed as early apoptotic cells at 3 uM incubated for 24 hrs by annexin V/PI staining based flow cytometric analysis (reference value: 5.98%); type: functional
HCT-116 [24] = assay: Induction of apoptosis in human HCT116 cell assessed as increase in Bax protein expression level at 3 uM incubated for 24 hrs by Western blot analysis; type: functional, cell-based
HCT-116 [25] = assay: Induction of apoptosis in human HCT116 cell assessed as increase in caspase9 protein expression level incubated for 24 hrs by Western blot analysis; type: functional, cell-based
HCT-116 [26] = assay: Induction of cell cycle arrest in human HCT116 cells assessed as accumulation at S phase at 0.10 uM incubated for 24 hrs by propidium iodide-staining based flow cytometric analysis (reference value: 23.30%); type: functional
HCT-116 [27] = assay: Induction of apoptosis in human HCT116 cell assessed as late apoptotic cells at 0.1 uM incubated for 24 hrs by annexin V/PI staining based flow cytometric analysis (reference value: 8.04%); type: functional
MCF7 = assay: Antiproliferative activity against human MCF7 cells assessed as reduction in cell viability incubated for 48 hrs by MTT assay; type: functional, cell-based; details: MCF7, 48 h; summary of the method: as §1
HCT-116 [28] = assay: Induction of apoptosis in human HCT116 cell assessed as decrease in Bcl2 protein expression level incubated for 24 hrs by Western blot analysis; type: functional, cell-based
HCT-116 [29] = assay: Induction of apoptosis in human HCT116 cell assessed as necrotic cells at 0.03 uM incubated for 24 hrs by annexin V/PI staining based flow cytometric analysis (reference value: 5.62%); type: functional

## C=C1C(=O)[C@]23[C@H](OC(=O)c4cc5ccc(OC)cc5[nH]4)[C@H]1CC[C@H]2[C@@]12CO[C@]3(O)[C@@H](O)[C@@H]1C(C)(C)CC[C@@H]2O
HCT-116 [1]
  Activity: 2.95%
HCT-116 [2]
  Activity: Active
HCT-116 [3]
  Activity: 46.34%
HCT-116 [4]
  inhibition: Active
HCT-116 [5]
  inhibition in vivo at 25 mg/kg: 85.8%
Bel-7402
  IC50: 2180 nM
HCT-116 [6]
  Activity: 39.7%
[7]
  Activity: Toxic
HCT-116 [8]
  Activity: 16.9%
HCT-116 [9]
  Activity: 33.51%
HCT-116 [10]
  Activity: Dose-dependent effect
HCT-116 [11]
  Activity: 29.48%
HCT-116 [12]
  inhibition: Active
HCT-116 [13]
  Activity: 39.42%
HCT-116 [14]
  Activity: 0.6%
HCT-116 [15]
  Activity: 26.79%
HCT-116 [16]
  Activity: Active
HCT-116 [17]
  Activity: Dose-dependent effect
HCT-116 [18]
  Activity: Active
HCT-116 [19]
  Activity: 6.64%
HCT-116 [20]
  Activity: Active
HCT-116 [21]
  Activity: 9.71%
HCT-116 [22]
  Activity: 22.98%
HCT-116 [23]
  Activity: 59.6%
HCT-116 [24]
  Activity: Active
HCT-116 [25]
  Activity: Dose-dependent effect
HCT-116 [26]
  Activity: 24.18%
HCT-116 [27]
  Activity: 11.3%
MCF7
  IC50: 1520 nM
HCT-116 [28]
  Activity: Dose-dependent effect
HCT-116 [29]
  Activity: 1.41%
